Data as given in ChEMBL document CHEMBL4007441, “Novel Design of Heptad Amphiphiles To Enhance Cell Selectivity, Salt Resistance, Antibiofilm Properties and Their Membrane-Disruptive Mechanism” (J Med Chem, 2017).
Calls of active or inactive are those of the source. The calls are words filed in the database; no cut-off is given here.

Experiments:
RAW264.7 = assay: Inhibition of LPS-induced NO production in mouse RAW264.7 cells at 10 mg/L after 18 hrs by Griess assay; assay type: functional, cell-based
How it was run: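 RAW264.7 cells (5 × 10^5/well) were stimulated with LPS at 100 ng/mL, with or without peptide at 10 mg/L, for 18 h at 37 °C. Nitrite in the medium was measured with Griess reagent at 540 nm against a NaNO2 standard curve. Three independent experiments.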

Lipopolysaccharide (LPS) [1] = assay: Inhibition of BODIPY-TR-cadaverine binding to Pseudomonas aeruginosa 10 LPS by fluorescence spectrophotometric analysis
Pseudomonas aeruginosa [2] = assay: Antibacterial activity against Pseudomonas aeruginosa ATCC 27853 after 18 hrs in presence of ZnCl2 by broth microdilution method; assay type: functional; conditions: ATCC 27853, 18 h
How it was run: (§1)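 Broth microdilution MIC against ATCC 27853 in Mueller-Hinton broth with added salt at final concentrations: NaCl 150 mM, KCl 4.5 mM, NH4Cl 6 µM, ZnCl2 8 µM, FeCl3 4 µM. Inoculum about 1 × 10^6 CFU/mL from exponential phase, mixed 1:1 with two-fold peptide dilutions. MIC read as no visible turbidity after 18 h at 37 °C.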

Pseudomonas aeruginosa [3] = assay: Antibacterial activity against Pseudomonas aeruginosa ATCC 27853 after 18 hrs in presence of NaCl by broth microdilution method; assay type: functional; conditions: ATCC 27853, 18 h; how it was run: as §1
Pseudomonas aeruginosa [4] = assay: Antibacterial activity against ceftazidime-resistant Pseudomonas aeruginosa 11431 after 18 hrs by broth microdilution method; assay type: functional; conditions: Pseudomonas aeruginosa, 11431, 18 h
How it was run: (§2)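 Broth microdilution in Mueller-Hinton broth. Exponential-phase bacteria (37 °C, 220 rpm shaking) were diluted to about 1 × 10^6 CFU/mL and mixed 1:1 with two-fold serial peptide dilutions. MIC is the lowest concentration with no visible turbidity after 18 h at 37 °C. Controls were uninoculated MHB and untreated culture. Run at least three times, two replicates each.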

Staphylococcus aureus = assay: Antibacterial activity against Staphylococcus aureus ATCC 29213 after 18 hrs by broth microdilution method; assay type: functional; conditions: ATCC 29213, 18 h
How it was run: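 Broth microdilution. Exponential-phase bacteria grown in MHB at 37 °C, diluted to about 1 × 10^6 CFU/mL in MHB and mixed 1:1 with two-fold dilutions of peptide. MIC is the lowest concentration with no visible turbidity after 18 h at 37 °C. Controls were uninoculated broth and peptide-free culture. At least three repeats, duplicates each.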

Lipopolysaccharide (LPS) [5] = assay: Binding affinity to Pseudomonas aeruginosa ATCC 27853 LPS by SPR spectroscopic analysis
How it was run: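 Biacore SPR. Peptides were amine-coupled to CM5 chips at 20 µg/mL in 10 mM acetate pH 6.0, giving about 1300 RU. LPS at 3.125–12.5 µg/mL in 20 mM Tris/100 mM NaCl pH 7.4 was flowed at 10 µL/min. Surfaces were regenerated with 50 mM NaOH plus 0.05% SDS. Three independent runs.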

Pseudomonas aeruginosa [6] = assay: Antibacterial activity against Pseudomonas aeruginosa ATCC 27853 after 18 hrs by broth microdilution method; assay type: functional; conditions: ATCC 27853, 18 h; how it was run: as §2
Pseudomonas aeruginosa [7] = assay: Antibacterial activity against ciprofloxacin-resistant Pseudomonas aeruginosa 11411 after 18 hrs by broth microdilution method; assay type: functional; conditions: Pseudomonas aeruginosa, 11411, 18 h
How it was run: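 Broth microdilution in Mueller-Hinton broth. Exponential-phase bacteria (37 °C, 220 rpm shaking) were diluted to about 1 × 10^6 CFU/mL and mixed 1:1 with two-fold serial peptide dilutions. Controls were uninoculated MHB and untreated culture. Run at least three times, two replicates each.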

Pseudomonas aeruginosa [8] = assay: Antibacterial activity against Pseudomonas aeruginosa ATCC 27853 assessed as induction of membrane distortion at MIC after 1 hr by SEM analysis; assay type: functional
How it was run: (§3)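 For SEM, exponential-phase cells were washed in PBS pH 7.4, set to OD600 0.2 and exposed to 1 × MIC for 60 min at 37 °C. They were fixed in 2.5% glutaraldehyde at 4 °C overnight, dehydrated through graded ethanol and tert-butanol, dried, gold-coated and imaged. Untreated control. At least three repeats, duplicates.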

Pseudomonas aeruginosa [9] = assay: Antibacterial activity against Pseudomonas aeruginosa ATCC 27853 assessed as induction of intracellular content dispersion at MIC after 1 hr by TEM analysis; assay type: functional, cell-based
How it was run: (§4)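 For TEM, exponential-phase cells were washed in PBS pH 7.4, adjusted to OD600 0.2 and treated at 1 × MIC for 60 min at 37 °C. Fixation was 2.5% glutaraldehyde at 4 °C overnight, then 2% osmium tetroxide for 70 min. Samples went through a graded ethanol series, ethanol/acetone and acetone before imaging. Untreated control.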

Pseudomonas aeruginosa [10] = assay: Antibacterial activity against Pseudomonas aeruginosa ATCC 27853 assessed as induction of membrane corrugation at MIC after 1 hr by SEM analysis; assay type: functional; how it was run: as §3
Pseudomonas aeruginosa [11] = assay: Antibacterial activity against Pseudomonas aeruginosa ATCC 27853 assessed as induction of cytoplasmic membrane depolarization after 90 min incubation under dark condition by diSC3-5 dye-based fluorescence analysis; assay type: functional
How it was run: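 Exponential-phase cells were washed three times in 5 mM HEPES (pH 7.4). diSC3-5 (0.4 µM final) and KCl (0.1 M final) were added, then the cells were incubated 90 min at 37 °C in the dark. Peptide at a range of concentrations was added and fluorescence followed at ex 622/em 670 nm. Three independent experiments, duplicates each.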

Pseudomonas aeruginosa [12] = assay: Antibacterial activity against Pseudomonas aeruginosa ATCC 27853 assessed as induction of membrane integrity disruption at MIC after 15 mins by PI-staining based flow cytometry (reference value: 4.7%)
Pseudomonas aeruginosa [13] = assay: Antibacterial activity against Pseudomonas aeruginosa ATCC 27853 assessed as induction of membrane damage at MIC after 1 hr by TEM analysis; assay type: functional; how it was run: as §4
Pseudomonas aeruginosa [14] = assay: Antibacterial activity against Pseudomonas aeruginosa ATCC 27853 assessed as induction of membrane damage at MIC after 1 hr by SEM analysis; assay type: functional; how it was run: as §3

Substance	inhibition (RAW264.7)	Activity (Lipopolysaccharide (LPS) [1])	MIC (Pseudomonas aeruginosa [2])	MIC (Pseudomonas aeruginosa [3])	MIC (Pseudomonas aeruginosa [4])	MIC (Staphylococcus aureus)	Activity (Lipopolysaccharide (LPS) [5])	MIC (Pseudomonas aeruginosa [6])	MIC (Pseudomonas aeruginosa [7])	Activity (Pseudomonas aeruginosa [8])	Activity (Pseudomonas aeruginosa [9])	Activity (Pseudomonas aeruginosa [10])	Activity (Pseudomonas aeruginosa [11])	Activity (Pseudomonas aeruginosa [12])	Activity (Pseudomonas aeruginosa [13])	Activity (Pseudomonas aeruginosa [14])
H-LRRLRRRWWRRRLRRL-NH2	Active	Dose-dependent effect	8 mg/L	16 mg/L	16 mg/L	8 mg/L	Dose-dependent effect	8 mg/L	8 mg/L	–	–	–	–	–	–	–
H-LRRLRRRWWWRRRLRRL-NH2	Active	Dose-dependent effect	8 mg/L	8 mg/L	4 mg/L	8 mg/L	Dose-dependent effect	4 mg/L	4 mg/L	Active	Active	Active	Dose-dependent effect	99.5%	Active	Active
